Experimental data: ChEMBL document CHEMBL1121573, “2-(Aminomethyl)phenols, a new class of saluretic agents. 1. Effects of nuclear substitution” (J Med Chem, 1980); call rule not given here

Assays:
[1] = Evaluated for salidiuretic activity measured as sodium ion excretion in Rat, administered orally at a dose of 16.5 mg/kg; assay type: organism-based; set-up: dose 16.5 mg/kg; settings: Urine
Summary of the method: (§1)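 Female Charles-River rats (150–170 g), overnight on sugar diet with water ad libitum. Compound dissolved in DMF, diluted with water containing Tween 80 (final 4% DMF), given po in 5.0 mL; concurrent vehicle placebo. Three rats per metabolism cage; 0–5 h urine analysed for Na+, K+, Cl-. Values: mequiv × 100 per cage, geometric means of three cages per dose; scored 0–6 by Na+.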

Rattus norvegicus [2] = experiment: Evaluated for salidiuretic activity measured as sodium ion excretion in Rat, administered orally at a dose of 50 mg/kg; assay type: functional, Urine; set-up: unit not given beside the values; settings: route oral; summary of the method: as §1
Canis familiaris [3] = experiment: Compound administered intravenously at a dose of 5 mg/kg was evaluated for salidiuretic activity measured as sodium ion excretion in Dog; act above 5 mg/kg; assay type: ADME, organism-based, Canis lupus familiaris, Urine; settings: in vivo, iv
Summary of the method: (§2)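 Conditioned female mongrel dogs, postabsorptive, water-loaded (500 mL po) 1 h before sodium pentobarbital anesthesia (30 mg/kg iv). Bladder catheter; creatinine 4 g sc; phosphate–mannitol buffer pH 7.4 infused (3.0 mL/min) throughout. […] Urine Na+ measured; response scored 0–6.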

[4] = Compound administered orally at a dose of 5 mg/kg was evaluated for salidiuretic activity measured as sodium ion excretion in Rat; assay type: organism-based; set-up: dose 5 mg/kg; settings: Urine; summary of the method: as §1
Rattus norvegicus [5] = experiment: Compound administered orally at a dose of 81 mg/kg was evaluated for salidiuretic activity measured as sodium ion excretion in Rat; assay type: ADME, organism-based, Urine; set-up: dose 81 mg/kg, route oral; unit not given beside the values; settings: in vivo, po; summary of the method: as §1
Canis familiaris [6] = experiment: Compound administered intravenously was evaluated for salidiuretic activity measured as sodium ion excretion in Dog; Value ranges from 800-899; assay type: ADME, organism-based, Canis lupus familiaris, Urine; settings: in vivo, iv; summary of the method: as §2

Row | Diuretic activity (Canis familiaris [3]) | Diuretic activity (Rattus norvegicus [5]) | Diuretic activity (Canis familiaris [6]) | Structure (SMILES) | Diuretic activity [1] | Diuretic activity (Rattus norvegicus [2]) | Diuretic activity [4]
1 | active above 5 mg/kg | 2.4 | – | NCc1cc(Cl)cc(Cl)c1O | 0.6 | 1.8 | 0.4
2 | – | – | 800 | CC(C)(C)c1cc(CN)c(O)c(C(=O)O)c1.Cl | – | – | –
